KCNK3 block: human KCNK3 channel inhibition, primary screen. B-score at 10 µM. CHO-KCNK3 thallium flux, FluxOR fluorescence; hits give low values. 0.84% of 340,000 active;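 active means B-score under library mean minus 4 SD, starting fluorescence ratio at most library mean plus 5 SD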;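 further: more negative B-score means stronger inhibition of thallium flux through KCNK3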
KCNK9 block: human KCNK9 channel inhibition. 1.2% of 310,000 active. Q9NPC2. HEK293 KCNK9, FluxOR thallium flux fluorescence; hits give low values. B-score at 10 µM. AID 488922;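 active means ratio B-score over 3 SD below the library mean, with starting fluorescence within 5 SD of its mean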;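 further: negative B-score means less thallium flux so channel inhibition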
Kir21 inh: inhibitors of mouse Kir2.1 inward-rectifier potassium channel; HEK293-Kir2.1, FluxOR thallium flux fluorescence; hits give low values; P35561; 0.85% of 310,000 active; B-score at 10 µM; AID 1672;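 active means fluorescence ratio B-score at or below minus 3 SD of library scores, with starting-brightness B-score within 2 SD, cut at about -4.2 in these data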;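 further: channel flux triggered by added potassium and thallium sulfate stimulus; B-score of peak minus minimum fluorescence over baseline after thallium stimulus; more negative B-score means stronger Kir2.1 block with less thallium influx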
KCNQ1 pot: human KCNQ1 channel potentiation or activation; B-score at 10 µM; 0.35% of 310,000 active; CHO-K1 KCNQ1, thallium flux FluxOR fluorescence; hits give high values; P51787; AID 2648;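 active means fluorescence ratio B-score, a plate-corrected score, at least three library SD, with initial intensity B-score within 5 SD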
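Assay system: CHO-K1 cells stably expressing KCNQ1; Medium: assay buffer with matched DMSO; Also added: K+/Tl+ depolarizing stimulus; Dosing: single dose; Timing: dye 90 min, compound 20 min, room temperature; Measured by: kinetic FluxOR thallium fluorescence, 10-s 1-Hz baseline, 110-s post-stimulus read; Read-out: peak-minus-minimum fluorescence over initial fluorescence, negative-control normalized, B-scored.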
KCNQ1 block: inhibitors of human KCNQ1 potassium channel; P51787; CHO-K1 KCNQ1, FluxOR thallium flux fluorescence; hits give high values; B-score at 10 µM; 1.3% of 310,000 active;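 active means compounds whose thallium flux B-score, printed positive for inhibition, exceeds three library SD while starting fluorescence stays within three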;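 further: channel opened by potassium depolarization with thallium stimulus after 20 min compound exposure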
hERG protect: compounds protecting human hERG from proarrhythmic drug block. Q12809. CHO-hERG, FluxOR thallium flux, dofetilide IC70 present. activation (rescue from dofetilide block), less the hit threshold, % at 10 µM. 0.51% of 310,000 active. AID 1511;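 active means activation above the mean of controls blocked by dofetilide plus 5 SD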;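 further: thallium influx through hERG after potassium depolarization seen as dye fluorescence rise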
KCNK9 block conf: human KCNK9 inhibitor confirmation. shares compounds with KCNK9 block. inhibition, % at 10 µM. AID 492992. HEK293 KCNK9 cells, FluxOR thallium flux fluorescence. 43% of 4,900 active;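 active means thallium signal inhibited by more than 5 SD of the compound-free buffer control wells, on both duplicate plates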
Kir2-1 spec: mouse Kir2.1 off-target activity of KCNK9 modulators | shares compounds with KCNK9 block | Kir2.1 cells, FluxOR thallium flux fluorescence | inhibition, % at 10 µM | 4% of 4,900 active;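 active means thallium signal drop more than 5 SD beyond the mean of the no-compound control wells, seen in both duplicate plates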;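 further: signal is fluorescence rise after thallium addition divided by baseline fluorescence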
KCNK9 uninduced: non-induced cell nonspecific activity of KCNK9 modulators; shares compounds with KCNK9 block; non-induced KCNK9-HEK293, FluxOR thallium flux; inhibition, % at 10 µM; 40% of 4,900 active; AID 492997;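 active means thallium signal drop beyond 5 SD of the untreated control mean, on both duplicate plates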
Of the large screens only hits and unclear results are named; the others gave an inactive call (follow-up assays come after a bar, where shown). This is a sample that favours compounds with a hit; in the whole collection about 3.7% have one here.

CCCS(=O)(=O)N1CCN=C1SCc1cccc2ccccc12	none | KCNK9 block conf inactive | Kir2-1 spec inactive | KCNK9 uninduced inactive
CCCCNC(=O)c1c(CSc2ccccc2)noc1C(=O)NCc1ccccc1	none | KCNK9 block conf inactive | Kir2-1 spec inactive | KCNK9 uninduced inactive
O=C(/C=C/c1ccccc1)c1cc(Br)ccc(=O)c1O	KCNQ1 pot 22, hERG protect 12 | KCNK9 block conf inactive | Kir2-1 spec inactive | KCNK9 uninduced inactive
CCCN(CCC)C(=O)CC(c1ccccc1)c1ccc(C)cc1O (centres undefined)	none
COc1ccccc1C(=O)NC(CCSC)C(=O)NCCCn1nc(C)cc1C (centres undefined)	none
CC(C)(C)c1ccc(OCCOc2ccc(C(C)(C)C)cc2NC=O)c(NC=O)c1	KCNK9 block -8.18 | KCNK9 block conf 33.5% | Kir2-1 spec inactive | KCNK9 uninduced inactive
CCc1cc(C(c2ccc(OC)c(OC)c2)N2CCOCC2)c(NC(=O)c2ccccc2)s1 (centres undefined)	none | KCNK9 block conf inactive | Kir2-1 spec inactive | KCNK9 uninduced inactive
COc1ccc(O)c(/C=N/Nc2nc(Nc3ccccc3)nc(-n3nc(C)cc3C)n2)c1	KCNK9 block -12, KCNQ1 block 10 | KCNK9 block conf 46% | Kir2-1 spec inactive | KCNK9 uninduced inactive
Cc1ccc(S(=O)(=O)N2CCN(C(=O)COC(=O)c3ccc(Br)o3)CC2)c(C)c1	none
O=C(/C(=N\O)n1cncn1)c1ccc(Cl)cc1Cl	none
Cc1ccc(C(=O)COc2cc(O)c3c(=O)cc(-c4ccccc4)oc3c2)cc1	none
O=C(NCc1ccccc1)/C(=C/c1ccc(OC(F)F)cc1)c1ccccc1	KCNK9 block -11 | KCNK9 block conf 40% | Kir2-1 spec inactive | KCNK9 uninduced 50%
O=C(CCCOc1ccc(Br)cc1)Nc1nnc(C2CC2)s1	none (no result: KCNK9 block, Kir21 inh, KCNQ1 pot, KCNQ1 block, hERG protect)
CCOCC(=O)N1CCN(c2ccccc2OC)CC1	none
O=C(Nc1cccc(S(=O)(=O)N2CCCCCC2)c1)C1CCN(C(=O)c2ccc(Cl)cc2)CC1	none | KCNK9 block conf inactive | Kir2-1 spec inactive | KCNK9 uninduced inactive
COc1ccc(C2C(C(=O)c3ccco3)=C(O)C(=O)N2CC2CCCO2)c(OC)c1 (centres undefined)	none
Cc1cc(C)cc(Oc2ncnc3c2ncn3Cc2c(Cl)cccc2Cl)c1	none | KCNK9 block conf inactive | Kir2-1 spec inactive | KCNK9 uninduced inactive
COc1cccc(-n2cc(CN(C)Cc3nc(Cc4cccc(F)c4)no3)cn2)c1	none | KCNK9 block conf inactive | Kir2-1 spec inactive | KCNK9 uninduced inactive
Cc1ccc(Cl)cc1N1CCN(CC(O)COCc2ccco2)CC1 (centres undefined)	none | KCNK9 block conf inactive | Kir2-1 spec inactive | KCNK9 uninduced inactive
CCc1ccc(N(CC(=O)NCCc2ccccc2)C(=O)CCC(=O)Nc2ccccn2)cc1	none
CSc1ccc(C(=O)C2CCCN(C(=O)c3nonc3C)C2)cc1 (centres undefined)	none | KCNK9 block conf inactive | Kir2-1 spec inactive | KCNK9 uninduced inactive
Cc1ccc2c(CN(C)Cc3cccc(F)c3)cc(=O)oc2c1	none
C=CCNc1oc(-c2cccs2)nc1C#N	none
O=C1N(c2ccccc2)C(c2ccc(Cl)cc2)N2CCCN12 (centres undefined)	none
CCCn1c(N)c(C(=O)CSc2nnc(C3CC3)n2C2CC2)c(=O)[nH]c1=O	none (no result: KCNK9 block, Kir21 inh, KCNQ1 pot, KCNQ1 block, hERG protect)
Cc1ccccc1CC1(CO)CCCN(C(=O)c2cccc(Cl)c2)C1 (centres undefined)	none | KCNK9 block conf inactive | Kir2-1 spec inactive | KCNK9 uninduced 24%
CCC1=NN(C(=O)c2cccc(Br)c2)C(O)(c2ccc(Br)cc2)C1 (centres undefined)	KCNK9 block -10, KCNQ1 block 8 | KCNK9 block conf 42% | Kir2-1 spec inactive | KCNK9 uninduced 26%
CC1(c2nnc(-c3cccc(Cl)c3)o2)CC(c2c(Cl)cccc2Cl)=NO1 (centres undefined)	KCNK9 block -10 | KCNK9 block conf 58% | Kir2-1 spec inactive | KCNK9 uninduced 29%
CNC[C@H](Cc1ccccc1)NC[C@@H](Cc1cccc2ccccc12)NCCc1ccc(C)cc1	KCNK9 block -9.5, Kir21 inh -10, KCNQ1 block 11 | KCNK9 block conf 70% | Kir2-1 spec 76% | KCNK9 uninduced 58%
Clc1cccc2sc(N3CCN(c4ccccc4)CC3)nc12	KCNK9 block -14 | KCNK9 block conf 36% | Kir2-1 spec inactive | KCNK9 uninduced 36%
O=C(c1cnc(Cl)c(Cl)c1)N1CCN(S(=O)(=O)c2ccc3ccccc3c2)CC1	none (no result: KCNK9 block, Kir21 inh, KCNQ1 pot, KCNQ1 block, hERG protect)
CCOc1ccc(CN(C)CC(=O)Nc2cc(C)c(C)cc2[N+](=O)[O-])cc1	none | KCNK9 block conf inactive | Kir2-1 spec inactive | KCNK9 uninduced inactive
O=C(CN1C(=O)S/C(=C\C=C\c2ccccc2)C1=O)Nc1ccccc1C(=O)O	none | KCNK9 block conf inactive | Kir2-1 spec inactive | KCNK9 uninduced inactive
CCCC(=O)Nc1nc2c(s1)COc1ccccc1-2	none
CN(CC(=O)NC(=O)NCc1ccccc1)Cc1cccc(Cl)c1Cl	none | KCNK9 block conf inactive | Kir2-1 spec inactive | KCNK9 uninduced 22%
COc1ccc(Oc2ncc(CN3CCN(c4ccccc4)CC3)s2)cc1	none | KCNK9 block conf inactive | Kir2-1 spec inactive | KCNK9 uninduced inactive
Cc1ccc(NC(=S)Nc2cccc3ccccc23)cc1	none
CC(=O)N1c2ccc3ccccc3c2C(C)CC12CCCCC2 (centres undefined)	KCNK9 block -11.9 | KCNK9 block conf 67.5% | Kir2-1 spec inactive | KCNK9 uninduced 48.0%
CCCNC(=O)c1ccc2snnc2c1	none (no result: KCNK9 block, Kir21 inh, KCNQ1 pot, KCNQ1 block, hERG protect)
CC(Oc1ccc(C#N)cc1)C(=O)c1ccc(F)c(F)c1 (centres undefined)	none
O=C(Nc1ccc(Cl)cc1C(=O)Nc1ccc(Br)cn1)c1ccco1	KCNK9 block -12 | KCNK9 block conf 53% | Kir2-1 spec inactive | KCNK9 uninduced inactive
ON=C1CCCCCCCC1	none (no result: KCNK9 block, Kir21 inh, KCNQ1 pot, KCNQ1 block, hERG protect)
CCOC(=O)c1c(C)[nH]c(N=Nc2cccc(OC)c2)c1C	KCNK9 block -12 | KCNK9 block conf 62% | Kir2-1 spec inactive | KCNK9 uninduced inactive

Screening results: PubChem BioAssay, Johns Hopkins Ion Channel Center
